ChEMBL document CHEMBL1153955, “Indolylarylsulfones bearing natural and unnatural amino acids. Discovery of potent inhibitors of HIV-1 non-nucleoside wild type and resistant mutant strains reverse transcriptase and coxsackie B4 virus” (J Med Chem, 2009)

How the values were obtained:
CCRF-CEM = experiment: Antiproliferative activity against human CEM cells after 3 days; assay type: cell-based; conditions: 72 h
Procedure, shortened: (§1)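 Cells seeded at 5 × 10⁴ to 7.5 × 10⁴ cells/200 µL with or without serial compound dilutions; incubated at 37 °C for 2 days (L1210) or 3 days (Molt4/C8, CEM). Cell numbers counted with a Coulter counter. CC₅₀ = concentration reducing proliferation by 50% versus untreated controls, read from plots of cell number (% of control) against concentration. Means of at least two independent experiments.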

[1] = test system: Vesicular stomatitis virus; experiment: Antiviral activity against VSV in human HEL cells assessed as protection against virus-induced cytopathicity; assay type: functional, organism-based
[2] = Cytotoxicity against african green monkey Vero cells assessed as drug level causing microscopically detectable alteration of normal cell morphology after 3 days; assay type: cell-based; conditions: chlorocebus sabaeus
Procedure, shortened: (§2)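 Serial compound dilutions added to confluent HeLa or Vero monolayers. MCC = minimum concentration causing microscopically detectable alteration of cell morphology after 3 days of incubation.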

Influenza B virus [3] = experiment: Antiviral activity against influenza B virus in MDCK cells assessed as reduction of virus-induced cytopathicity by visual cytopathic effect scoring method; assay type: functional, organism-based
[4] = test system: Mammalian orthoreovirus 1; experiment: Antiviral activity against Reovirus 1 in african green monkey Vero cells assessed as protection against virus-induced cytopathicity; assay type: functional, organism-based; conditions: Mammalian orthoreovirus 1, Vero
Procedure, shortened: (§3)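 Confluent cell monolayers inoculated with 100 CCID₅₀ virus. After 1-2 h adsorption, residual virus removed and cultures incubated with varying compound concentrations. Cytopathicity scored once it reached completion in untreated infected controls. EC₅₀ = dose reducing virus-induced cytopathogenicity by 50%.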

Coxsackievirus B4 [5] = experiment: Antiviral activity against Coxsackievirus B4 in african green monkey Vero cells assessed as protection against virus-induced cytopathicity; assay type: functional, organism-based; conditions: Enterovirus B; procedure, shortened: as §3
Vaccinia virus = experiment: Antiviral activity against Vaccinia virus Lederle in human HEL cells assessed as protection against virus-induced cytopathicity; assay type: functional, organism-based; conditions: Orthopoxvirus vaccinia
Influenza A virus H3N2 [6] = experiment: Antiviral activity against influenza H3N2 virus in MDCK cells assessed as reduction of virus-induced cytopathicity by visual cytopathic effect scoring method; assay type: functional, organism-based
Influenza A virus H3N2 [7] = experiment: Antiviral activity against influenza H3N2 virus in MDCK cells assessed as reduction of virus-induced cytopathicity by MTS method; assay type: functional, organism-based
L1210 = experiment: Antiproliferative activity against mouse L1210 cells after 2 days; assay type: cell-based; conditions: L1210, 48 h; procedure, shortened: as §1
Sindbis virus = experiment: Antiviral activity against Sindbis virus in african green monkey Vero cells assessed as protection against virus-induced cytopathicity; assay type: functional, organism-based; procedure, shortened: as §3
Human alphaherpesvirus 1 [8] = experiment: Antiviral activity against thymidine kinase deficient and acyclovir resistant HSV1 KOS in human HEL cells assessed as protection against virus-induced cytopathicity; assay type: functional, organism-based; conditions: Human alphaherpesvirus 1, KOS
[9] = Cytotoxicity against feline CRFK cells by MTS assay; assay type: cell-based, Felis catus; conditions: cat
[10] = test system: Human immunodeficiency virus 2; experiment: Antiviral activity against HIV2 ROD in human CEM cells assessed as protection against virus-induced cytopathicity after 4 days; assay type: functional, organism-based; conditions: Human immunodeficiency virus 2, ROD, CCRF-CEM, 96 h
Procedure, shortened: (§4)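 CEM cells (~3 × 10⁵ cells/mL) infected with ~100 CCID₅₀ per mL of HIV-1 (IIIB) or HIV-2 (ROD), then seeded into wells containing compound dilutions. After 4 days at 37 °C, syncytium (giant cell) formation was examined microscopically. EC₅₀ = concentration protecting CEM cells from HIV cytopathicity by 50%.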

Felid alphaherpesvirus 1 = experiment: Antiviral activity against Feline herpesvirus in feline […] cells assessed as inhibition of virus-induced cytopathicity; assay type: functional, organism-based
[11] = target: Human immunodeficiency virus type 1 reverse transcriptase (Human immunodeficiency virus 1, UniProt Q72547); experiment: Inhibition of HIV1 reverse transcriptase p66/p51; conditions: read-out: IC50
Influenza B virus [12] = experiment: Antiviral activity against influenza B virus in MDCK cells assessed as reduction of virus-induced cytopathicity by MTS method; assay type: functional, organism-based
[13] = Cytotoxicity against MDCK cells assessed as drug level causing microscopically detectable alteration of normal cell morphology; assay type: cell-based, Canis lupus familiaris; conditions: dog
Feline coronavirus = experiment: Antiviral activity against Feline coronavirus in feline […] cells assessed as inhibition of virus-induced cytopathicity; assay type: functional, organism-based; conditions: Alphacoronavirus 1
Punta Toro virus = experiment: Antiviral activity against Punta Toro virus in african green monkey Vero cells assessed as protection against virus-induced cytopathicity; assay type: functional, organism-based; procedure, shortened: as §3
Human respirovirus 3 = experiment: Antiviral activity against Parainfluenza virus type 3 in african green monkey Vero cells assessed as protection against virus-induced cytopathicity; assay type: functional, organism-based; conditions: Human respirovirus 3, Vero; procedure, shortened: as §3
[14] = test system: Human immunodeficiency virus 1; experiment: Antiviral activity against HIV1 3B in human CEM cells assessed as protection against virus-induced cytopathicity after 4 days; assay type: functional, organism-based; conditions: Human immunodeficiency virus 1, 3B, CCRF-CEM, 96 h; procedure, shortened: as §4
Coxsackievirus B4 [15] = experiment: Antiviral activity against Coxsackievirus B4 in human HeLa cells assessed as protection against virus-induced cytopathicity; assay type: functional, organism-based; conditions: Enterovirus B; procedure, shortened: as §3
Human alphaherpesvirus 2 = experiment: Antiviral activity against HSV2 G in human HEL cells assessed as protection against virus-induced cytopathicity; assay type: functional, organism-based; conditions: Human alphaherpesvirus 2, strain G; procedure, shortened: as §3
[16] = Cytotoxicity against human HeLa cells assessed as drug level causing microscopically detectable alteration of normal cell morphology after 3 days; assay type: cell-based; procedure, shortened: as §2
Influenza A virus [17] = experiment: Antiviral activity against influenza H1N1 virus in MDCK cells assessed as reduction of virus-induced cytopathicity by MTS method; assay type: functional, organism-based; conditions: Influenza A virus, H1N1, MDCK
Human alphaherpesvirus 1 [18] = experiment: Antiviral activity against HSV1 KOS in human HEL cells assessed as protection against virus-induced cytopathicity; assay type: functional, organism-based; conditions: Human alphaherpesvirus 1, KOS
[19] = Cytotoxicity against human HEL cells assessed as drug level causing microscopically detectable alteration of normal cell morphology after 3 days; assay type: cell-based
[20] = Cytotoxicity against MDCK cells by MTS assay; assay type: cell-based, Canis lupus familiaris; conditions: dog
[21] = target: Human immunodeficiency virus type 1 reverse transcriptase (Human immunodeficiency virus 1, UniProt Q72547, K103N); experiment: Inhibition of HIV1 reverse transcriptase p66/p51 K103N mutant; conditions: read-out: IC50
Procedure, shortened: (§5)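 Substrate was 0.5 µg poly(rA)/oligo(dT) 10:1 (0.3 µM 3′-OH ends) with 10 µM [³H]dTTP, at 37 °C. Acid-precipitable radioactivity was counted on GF/C filters after TCA washes.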

[22] = test system: Respiratory syncytial virus; experiment: Antiviral activity against RSV Long in human HeLa cells assessed as protection against virus-induced cytopathicity; assay type: functional, organism-based; procedure, shortened: as §3
[23] = Antiproliferative activity against human Molt4/C8 cells after 3 days; assay type: cell-based; conditions: MOLT-4, 72 h; procedure, shortened: as §1
Influenza A virus [24] = experiment: Antiviral activity against influenza H1N1 virus in MDCK cells assessed as reduction of virus-induced cytopathicity by visual cytopathic effect scoring method; assay type: functional, organism-based
[25] = test system: Vesicular stomatitis virus; experiment: Antiviral activity against VSV in human HeLa cells assessed as protection against virus-induced cytopathicity; assay type: functional, organism-based
[26] = target: Human immunodeficiency virus type 1 reverse transcriptase (Human immunodeficiency virus 1, UniProt Q72547, Y181I); experiment: Inhibition of HIV1 reverse transcriptase p66/p51 Y181I mutant; conditions: read-out: IC50; procedure, shortened: as §5
[27] = target: Human immunodeficiency virus type 1 reverse transcriptase (Human immunodeficiency virus 1, UniProt Q72547, L100I); experiment: Inhibition of HIV1 reverse transcriptase p66/p51 L100I mutant; conditions: read-out: IC50; procedure, shortened: as §5

For Cc1cc(C)cc(S(=O)(=O)c2c(C(=O)NNC(C)C)[nH]c3ccc(Cl)cc23)c1, the IC50 (CCRF-CEM) was ≥ 500 µM, the EC50 [1] was > 100 µM and the MCC at 72 h [2] was > 100 µM. The EC50 (Influenza B virus [3]) was > 20 µM, the EC50 [4] was > 100 µM and the EC50 (Coxsackievirus B4 [5]) was > 100 µM. The EC50 (Vaccinia virus) was > 100 µM, the EC50 (Influenza A virus H3N2 [6]) was > 20 µM and the EC50 (Influenza A virus H3N2 [7]) was > 20 µM. For the same compound, the IC50 (L1210) was > 500 µM, the EC50 (Sindbis virus) was > 100 µM and the EC50 (Human alphaherpesvirus 1 [8]) was > 100 µM. For the same compound, the CC50 [9] was > 100 µM, the EC50 [10] was > 50 µM and the EC50 (Felid alphaherpesvirus 1) was > 100 µM. For the same compound, the IC50 [11] was 0.01 µM, the EC50 (Influenza B virus [12]) was > 20 µM and the MCC [13] was 100 µM. The EC50 (Feline coronavirus) was > 100 µM, the EC50 (Punta Toro virus) was > 100 µM and the EC50 (Human respirovirus 3) was > 100 µM. The EC50 [14] was 0.0064 µM, the EC50 (Coxsackievirus B4 [15]) was > 100 µM and the EC50 (Human alphaherpesvirus 2) was > 100 µM. The MCC at 72 h [16] was > 100 µM, the EC50 (Influenza A virus [17]) was > 20 µM and the EC50 (Human alphaherpesvirus 1 [18]) was > 100 µM. The MCC at 72 h [19] was > 100 µM, the CC50 [20] was > 100 µM and the IC50 [21] was 0.8 µM. The EC50 [22] was > 100 µM, the IC50 [23] was 432 µM and the EC50 (Influenza A virus [24]) was > 20 µM. The EC50 [25] was > 100 µM.

Compound Cc1cc(C)cc(S(=O)(=O)c2c(C(=O)N[C@H](C)C(N)=O)[nH]c3ccc(Cl)cc23)c1 has an IC50 [11] of 0.017 µM and an IC50 [21] of 0.253 µM.

In the case of Cc1cc(C)cc(S(=O)(=O)c2c(C(=O)NCC(N)=O)[nH]c3ccc([N+](=O)[O-])cc23)c1, the IC50 (CCRF-CEM) is reported as ≥ 500 µM, the EC50 [1] is reported as > 20 µM and the MCC at 72 h [2] is reported as > 100 µM. The EC50 (Influenza B virus [3]) was > 20 µM, the EC50 [4] was > 100 µM and the EC50 (Coxsackievirus B4 [5]) was > 100 µM. The EC50 (Vaccinia virus) was > 20 µM, the EC50 (Influenza A virus H3N2 [6]) was > 20 µM and the EC50 (Influenza A virus H3N2 [7]) was > 20 µM. The IC50 (L1210) was > 500 µM, the EC50 (Sindbis virus) was > 100 µM and the EC50 (Human alphaherpesvirus 1 [8]) was > 20 µM. The CC50 [9] was > 100 µM, the EC50 [10] was > 50 µM and the EC50 (Felid alphaherpesvirus 1) was > 100 µM. The IC50 [11] was 0.034 µM, the IC50 [26] was 2.91 µM and the EC50 (Influenza B virus [12]) was > 20 µM. For the same compound, the IC50 [27] was 0.206 µM, the MCC [13] was 100 µM and the EC50 (Feline coronavirus) was > 100 µM. For the same compound, the EC50 (Punta Toro virus) was > 100 µM, the EC50 (Human respirovirus 3) was > 100 µM and the EC50 [14] was 0.0024 µM. For the same compound, the EC50 (Coxsackievirus B4 [15]) was > 100 µM, the EC50 (Human alphaherpesvirus 2) was > 20 µM and the MCC at 72 h [16] was > 100 µM. The EC50 (Influenza A virus [17]) was > 20 µM, the EC50 (Human alphaherpesvirus 1 [18]) was > 20 µM and the MCC at 72 h [19] was 100 µM. For the same compound, the CC50 [20] was > 100 µM, the IC50 [21] was 0.417 µM and the EC50 [22] was > 100 µM. For the same compound, the IC50 [23] was > 500 µM, the EC50 (Influenza A virus [24]) was > 20 µM and the EC50 [25] was > 100 µM.

In the case of Cc1cc(C)cc(S(=O)(=O)c2c(C(=O)N[C@H](C)C(N)=O)[nH]c3ccc(Br)cc23)c1, the IC50 [11] is reported as 0.016 µM and the IC50 [21] is reported as 0.324 µM.

Work on Cc1cc(C)cc(S(=O)(=O)c2c(C(=O)N[C@H](C)CC(N)=O)[nH]c3ccc(Cl)cc23)c1 yielded an IC50 [11] of 0.147 µM and an IC50 [21] of 1.42 µM.

Work on Cc1cc(C)cc(S(=O)(=O)c2c(C(=O)N[C@@H](C)C(N)=O)[nH]c3ccc(Br)cc23)c1 yielded an IC50 [11] of 0.013 µM and an IC50 [21] of 1.5 µM.

In the case of Cc1cc(C)cc(S(=O)(=O)c2c(C(=O)N[C@@H](C)C(N)=O)[nH]c3ccc(Cl)cc23)c1, the IC50 [11] is reported as 0.026 µM and the IC50 [21] is reported as 1.01 µM.

Cc1cc(C)cc(S(=O)(=O)c2c(C(=O)N[C@@H](C)CC(N)=O)[nH]c3ccc(Cl)cc23)c1 gave an IC50 [11] of 0.315 µM and an IC50 [21] of 1.34 µM.
